From ChEMBL document CHEMBL4145618, “Constraining Endomorphin-1 by β,α-Hybrid Dipeptide/Heterocycle Scaffolds: Identification of a Novel κ-Opioid Receptor Selective Partial Agonist” (J Med Chem, 2018)
Calls of active or inactive are those of the source.

Assays:
Mu-type opioid receptor [1] = target: T1, Mu-type opioid receptor (Homo sapiens, UniProt P35372); test: Agonist activity at human mu opioid receptor expressed in HEK293 assessed as inhibition forskolin-induced cAMP accumulation at 0.00001 to 100 uM after 15 mins by EIA relative to control; format: functional, cell-based
Summary of the method: (§1)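 Whole HEK-293 cells stably expressing human KOR or MOR, in serum-free medium with 0.5 mM IBMX. Cells exposed 15 min at 37°C to 10 µM forskolin, with or without test agent. KOR co-treatment run: U50,488 1 pM–100 µM with or without 1 µM test agent. cAMP measured by enzyme immunoassay.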

[2] = Drug metabolism in mouse serum assessed as compound hydrolysis after 4 hrs by RP-HPLC analysis; format: ADME, cell-free; details: read-out: Drug metabolism
Summary of the method: (§2)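 Peptides incubated in mouse serum at 37°C for up to 4 h and sampled over time. Enzymatic activity stopped with cold acetonitrile, then centrifuged. Intact peptide in the supernatant quantified by reversed-phase HPLC, with ESI-MS analysis.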

Mu-type opioid receptor [3] = target: T1, Mu-type opioid receptor; test: Agonist activity at human mu opioid receptor expressed in HEK293 assessed as inhibition forskolin-induced cAMP accumulation after 15 mins by EIA; format: functional, cell-based; summary of the method: as §1
[4] = target: Delta-type opioid receptor (Homo sapiens, UniProt P41143); test: Displacement of [3H]diprenorphine from human delta opioid receptor expressed in HEK293 cell membranes after 2 hrs by liquid scintillation spectrometry
[5] = target: T2, Kappa-type opioid receptor (Homo sapiens, UniProt P41145); test: Displacement of [3H]U69,593 from human kappa opioid receptor expressed in HEK293 cell membranes after 2 hrs by liquid scintillation spectrometry
Summary of the method: (§3)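 Membranes from HEK-293 cells stably expressing human opioid receptors. Radioligands: [3H]DAMGO for MOR, [3H]diprenorphine for DOR, [3H]U69,593 for KOR. Competitor range 10^-12–10^-4 M, 120 min at 25°C, Tris-HCl buffer with 0.3% BSA. Unlabelled ligands defined nonspecific binding. Bound label collected on 0.3% polyethylenimine-presoaked filters and counted by liquid scintillation. Ki from IC50 via Cheng-Prusoff.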

Mu-type opioid receptor [6] = target: T1, Mu-type opioid receptor; test: Displacement of [3H]DAMGO from human mu opioid receptor expressed in HEK293 cell membranes after 2 hrs by liquid scintillation spectrometry; summary of the method: as §3
Mus musculus [7] = test: Antinociceptive activity in CD1 mouse assessed as increase in latency to response at 20 mg/kg, ip measured at 15 mins post dose by tail immersion test relative to control; format: functional
Summary of the method: (§4)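 Mouse warm-water tail immersion at 52 ± 0.5 °C. Control withdrawal latency recorded before dosing; only mice responding within 5 s were used. Vehicle or compound given ip at 10 or 20 mg/kg. Where stated, norBNI 10 mg/kg given 30 min before compound. Test latency taken with 10 s cutoff. MPE% = 100 × (TL − CL)/(10 − CL); n = 6.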

[8] = target: T2, Kappa-type opioid receptor; test: Agonist activity at human kappa opioid receptor expressed in HEK293 assessed as inhibition forskolin-induced cAMP accumulation at 0.00001 to 100 uM after 15 mins by cAMP EIA relative to control; format: functional, cell-based; summary of the method: as §1
[9] = Drug metabolism in mouse serum assessed as compound hydrolysis after 1 hr by RP-HPLC analysis; format: ADME, cell-free; details: read-out: Drug metabolism; summary of the method: as §2
Mus musculus [10] = test: Antinociceptive activity in CD1 mouse assessed as increase in latency to response at 20 mg/kg, ip measured at 15 mins post dose in presence of KOR antagonist nor-BNI by tail immersion test; format: functional, organism-based; summary of the method: as §4
[11] = target: T2, Kappa-type opioid receptor; test: Agonist activity at human kappa opioid receptor expressed in HEK293 assessed as inhibition forskolin-induced cAMP accumulation at 1 uM after 15 mins in presence of U50,488 by EIA; format: functional, cell-based; summary of the method: as §1
[12] = target: T2, Kappa-type opioid receptor; test: Agonist activity at human kappa opioid receptor expressed in HEK293 assessed as inhibition forskolin-induced cAMP accumulation after 15 mins by EIA; format: functional, cell-based; summary of the method: as §1
Mus musculus [13] = test: Antinociceptive activity in CD1 mouse assessed as increase in latency to response at 20 mg/kg, ip measured at 30 mins post dose by tail immersion test relative to control; format: functional; summary of the method: as §4
Mus musculus [14] = test: Antinociceptive activity in CD1 mouse assessed as increase in latency to response at 10 mg/kg, ip measured at 15 mins post dose by tail immersion test; format: functional, organism-based; summary of the method: as §4

T2 sequence (P41145 whole entry): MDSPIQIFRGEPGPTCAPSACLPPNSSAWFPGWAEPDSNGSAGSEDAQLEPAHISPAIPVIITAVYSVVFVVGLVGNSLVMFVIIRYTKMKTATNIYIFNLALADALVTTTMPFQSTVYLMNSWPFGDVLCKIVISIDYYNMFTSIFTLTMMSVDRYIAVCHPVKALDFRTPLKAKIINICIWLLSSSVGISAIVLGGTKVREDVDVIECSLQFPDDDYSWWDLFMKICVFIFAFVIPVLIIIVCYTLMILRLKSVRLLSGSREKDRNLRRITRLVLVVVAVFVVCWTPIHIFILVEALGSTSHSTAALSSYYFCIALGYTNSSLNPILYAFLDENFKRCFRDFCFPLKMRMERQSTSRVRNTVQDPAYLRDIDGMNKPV
T1 sequence (P35372 whole entry): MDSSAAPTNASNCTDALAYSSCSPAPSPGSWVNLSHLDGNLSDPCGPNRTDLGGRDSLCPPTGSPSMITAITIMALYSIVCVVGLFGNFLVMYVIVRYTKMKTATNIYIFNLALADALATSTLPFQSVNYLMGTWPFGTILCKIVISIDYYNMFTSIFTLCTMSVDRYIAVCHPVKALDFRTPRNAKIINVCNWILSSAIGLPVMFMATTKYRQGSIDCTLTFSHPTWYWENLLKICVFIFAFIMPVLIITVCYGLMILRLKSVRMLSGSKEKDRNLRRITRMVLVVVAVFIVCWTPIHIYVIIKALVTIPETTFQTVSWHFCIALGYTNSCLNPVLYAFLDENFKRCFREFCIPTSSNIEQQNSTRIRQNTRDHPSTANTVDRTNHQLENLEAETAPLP
Sequence of Delta-type opioid receptor (P41143 whole entry): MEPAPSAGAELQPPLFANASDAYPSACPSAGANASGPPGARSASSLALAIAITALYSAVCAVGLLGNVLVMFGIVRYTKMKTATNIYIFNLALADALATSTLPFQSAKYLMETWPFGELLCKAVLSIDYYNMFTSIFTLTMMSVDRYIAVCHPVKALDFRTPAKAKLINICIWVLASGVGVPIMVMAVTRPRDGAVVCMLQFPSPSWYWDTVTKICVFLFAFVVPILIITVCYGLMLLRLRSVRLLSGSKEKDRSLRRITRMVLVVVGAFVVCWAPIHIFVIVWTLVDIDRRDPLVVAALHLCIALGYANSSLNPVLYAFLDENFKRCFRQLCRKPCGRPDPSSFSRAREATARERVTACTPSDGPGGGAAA

Row | Compound | Emax (Mu-type opioid receptor [1]) [%] | Ki [4] [µM] | Ki [5] [µM] | Ki (Mu-type opioid receptor [6]) [µM] | further results
1 | N[C@@H](Cc1ccc(O)cc1)C(=O)N1CCC[C@H]1C(=O)N[C@@H](Cc1c[nH]c2ccccc12)C(=O)N[C@@H](Cc1ccccc1)C(=O)O | 53 |  |  |  | 
2 | NC(=O)[C@H](Cc1ccccc1)NC(=O)[C@@H](Cc1c[nH]c2ccccc12)N1C(=O)O[C@H](CNC(=O)[C@@H](N)Cc2ccc(O)cc2)C1=O | 50 | > 100 | > 100 | 0.24 | metabolised at 4 h [2]: < 10%; IC50 (Mu-type opioid receptor [3]): 0.016 nM
3 | NC(=O)[C@H](Cc1ccccc1)NC(=O)[C@@H](Cc1c[nH]c2ccccc12)N1C(=O)O[C@@H](CNC(=O)[C@@H](N)Cc2ccc(O)cc2)C1=O |  | > 100 | > 100 | > 100 | 
4 | NC(=O)[C@H](Cc1ccccc1)NC(=O)[C@H](Cc1c[nH]c2ccccc12)N1C(=O)O[C@@H](CNC(=O)[C@@H](N)Cc2ccc(O)cc2)C1=O |  | > 100 | 0.0098 | > 100 | MPE (Mus musculus [7]): 60%; Emax [8]: 40%; metabolised at 1 h [9]: < 5%; Activity (Mus musculus [10]): inactive; inhibition [11]: 40%; IC50 [12]: 0.00022 µM; MPE (Mus musculus [13]): 42%; Activity (Mus musculus [14]): Active
5 | NC(=O)[C@H](Cc1ccccc1)NC(=O)[C@H](Cc1c[nH]c2ccccc12)N1C(=O)O[C@H](CNC(=O)[C@@H](N)Cc2ccc(O)cc2)C1=O |  | > 100 | > 100 | > 100 | 
